High-throughput results: PubChem, several laboratories
Only some compounds are listed: those with a hit (about 2.1% of all), similar ones and a draw of the others.
Runt-SMMHC FRET – inhibitors of RUNX1 Runt–CBFb-SMMHC binding, primary screen, biochemical, FRET, Cerulean-Runt, Venus-CBFb-SMMHC, uHTS. Runt-related transcription factor 1 (Homo sapiens) + Core-binding factor subunit beta …. 220,000 compounds, 0.74% hits. Cerulean-Runt/Venus-CBFb-SMMHC FRET ratio 530/480, 1 h. inhibition, % at 20 µM;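 active means mean inhibition across duplicate retests at 20 µM reaching about 50%, limit read from the data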;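 further: 0% = DMSO wells and 100% = wells with excess untagged CBFb-SMMHC; inhibitors lower the FRET ratio by blocking Runt binding to CBFb-SMMHC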
Target sequence (Q01196 whole entry, looked up): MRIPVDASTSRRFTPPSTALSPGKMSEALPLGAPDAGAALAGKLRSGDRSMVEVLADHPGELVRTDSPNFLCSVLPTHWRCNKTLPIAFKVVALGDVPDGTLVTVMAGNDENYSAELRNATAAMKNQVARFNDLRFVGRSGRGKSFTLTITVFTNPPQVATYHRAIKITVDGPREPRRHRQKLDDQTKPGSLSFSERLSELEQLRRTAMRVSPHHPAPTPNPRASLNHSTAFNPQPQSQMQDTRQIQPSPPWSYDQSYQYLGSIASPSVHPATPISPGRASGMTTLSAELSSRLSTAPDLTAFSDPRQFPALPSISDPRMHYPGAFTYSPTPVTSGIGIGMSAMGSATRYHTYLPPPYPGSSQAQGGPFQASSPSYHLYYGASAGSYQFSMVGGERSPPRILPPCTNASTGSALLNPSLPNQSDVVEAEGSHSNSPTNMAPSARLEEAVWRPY
Target sequence (Q13951 whole entry, looked up): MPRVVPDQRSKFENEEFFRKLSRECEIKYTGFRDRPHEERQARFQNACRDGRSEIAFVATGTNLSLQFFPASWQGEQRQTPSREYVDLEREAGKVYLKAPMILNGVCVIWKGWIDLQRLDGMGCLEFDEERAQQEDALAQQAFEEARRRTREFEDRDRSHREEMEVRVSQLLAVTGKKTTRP
MEX-5 binding – MEX-5 zinc finger RNA-binding disruptors – biochemical, C. elegans, fluorescence polarization, MLPCN library, primary screen | MEX-5/FITC-TCR2 RNA binding; active compounds read low | Zinc finger protein mex-5 (Caenorhabditis elegans), Q9XUB2 | AID 1832, 2009 | 300,000 compounds, 0.38% hits | activity score (negative = inhibition of binding), % at 10 µM;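 active means inhibition past about -25% in most replicates, and total fluorescence under double the plate's negative control median, limit read from the data; inconclusive means replicates evenly split on the limit, or fluorescence at least double controls; inactive means too little inhibition in most replicates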;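 further: 0% = DMSO and -100% = 5 µM competing unlabeled TCR2 RNA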
Runt-CBFb FRET – inhibitors of RUNX1 Runt–CBFb binding, primary screen, biochemical, FRET, Cerulean-Runt, Venus-CBFb, uHTS; Runt-related transcription factor 1 (Homo sapiens) + Core-binding factor subunit beta …; Cerulean-Runt/Venus-CBFb FRET ratio 530/480, 1 h; inhibition, % at 20 µM; 220,000 compounds, 0.46% hits; AID 1496, 2009;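 active means inhibition over about 50% at 20 µM in the single-dose screen, limit read from the data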;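 further: 0% = DMSO wells and 100% = excess unlabeled CBFb competitor control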
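test system = Cerulean-tagged RUNX1 Runt domain (FRET donor) fusion protein | reagent = Venus-CBFb binding partner, 100 nM | incubation = protein complex preformed 1 h, compound exposure 1 h, room temperature, dark | detection = FRET fluorescence | read-out basis = loss of energy transfer signal | controls = 5 µM unlabeled CBFb as full-inhibition high control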
proKLK7 act – proKLK7 zymogen activators, primary screen, biochemical, fluorescence intensity | 370,000 compounds, 0.9% hits | purified proKLK7, EDANS-DABCYL substrate fluorescence; 100% is mature enzyme control, 0% vehicle | activation, % at 7 µM | AID 652039, 2013;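 active means activation above the mean of all tested compounds plus 3 SD, computed per campaign excluding outliers beyond control limits, cut at about 13% in these data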
RanGTP-Imp inh – inhibitors of RanGTP-importin-beta interaction, primary screen, biochemical, FRET, CFP-Ran, YFP-importin-beta, homogeneous | cell-free CFP-Ran/YFP-importin-beta FRET ratio | 300,000 compounds, 1.1% hits | AID 2216, 2009 | Ran GTPase (GTP-bound) - importin-beta complex | inhibition, % (no concentration beside the values);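 active means more than half of the replicate wells show a fall in the fluorescence ratio signal beyond about 16%, limit read from the data, passing the limit was not always enough; inconclusive means exactly half of the replicate wells pass the set limit; inactive means fewer than half of replicates pass the limit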;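 further: 0% = DMSO wells and 100% = Ran loaded with GDP instead of GTP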
KLK7 act conf – proKLK7 zymogen activators, confirmation, biochemical, fluorescence intensity, triplicate. activation, % at 7 µM. shares compounds with proKLK7 act. purified proKLK7, EDANS-DABCYL substrate fluorescence; scaled: vehicle 0, mature enzyme 100. 3,200 compounds, 68% hits;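 active means activation, as change over the incubation, above the mean of all tested compounds plus 3 SD, cut at about 13% in these data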
EDANS-DABCYL int – EDANS-DABCYL substrate optical interference, artefact control for kallikrein-7 zymogen activator project, biochemical, fluorescence intensity, high throughput | no enzyme, 4 h; solvent 0%, active enzyme control 100% | shares compounds with proKLK7 act | 3,200 compounds, 80% hits | activation, % at 7 µM;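 active means activation above the all-compound mean plus 3 SD, ignoring values outside control-based bounds, cut at about 4.8% in these data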;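 further: value is the 4 h activation minus the activation read at time zero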
EDANS interf – optically interferes with EDANS-DABCYL fluorescence, kallikrein-7 activator counter-screen; shares compounds with proKLK7 act; EDANS-DABCYL peptide fluorescence interference, no enzyme; EC50, µM; 250 compounds, 20% hits; AID 720493;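 active means compounds that raise the fluorescence signal in this interference counterscreen, with EC50 at or below 10 µM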;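 further: intact quenched peptide substrate alone read at 355 nm excitation and 520 nm emission; signal is fluorescence gain from T0 to T4 after four hours at room temperature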
* marks the source's active call; other numbers are inactive results; i = inactive; ? = inconclusive; / = no result given.

SMILES	Runt-SMMHC FRET	MEX-5 binding	Runt-CBFb FRET	proKLK7 act	RanGTP-Imp inh	KLK7 act conf	EDANS-DABCYL int	others
CN1CCN(CCCNC(=O)c2ccc3c(c2)N(Cc2ccccc2)CCS3)CC1	2	0	4	15*	0	-35	-38
Cc1cccc(C)c1N1C(=O)CC(N(O)c2ccccc2)C1=O (centres undefined)	-1	0	3	277*	0	224*	254*
COC(=O)C(C)Oc1ccc2c3c(c(=O)oc2c1)CCCCC3 (centres undefined)	0	1	-1	25*	4	1	-7
CC(=O)Nc1nc2c(F)cccc2s1	/	1	/	0	-1	/	/
CCc1nc(CN2CCCC(C(=O)c3ccc4c5c(cccc35)CC4)C2)c(C)[nH]1 (centres undefined)	4	4	1	15*	9	-4	0
COC(=O)C1=CN(c2ccc(Cl)cc2)C=C(C(=O)OC)C1c1ccc([N+](=O)[O-])cc1	/	0	/	-1	-4	/	/
CCOC(=O)c1c(NC(=O)CN2CCCCC2)sc2c1CCN(C(=O)OCC)C2	-9	2	-12	0	6	/	/
COc1ccccc1C(CNC(=O)c1ccc(NS(=O)(=O)c2ccc3c(c2)OCCO3)cc1)N(C)C (centres undefined)	/	1	/	0	-8	/	/
Cc1c(Cc2ccccc2)c(=O)oc2c(CN(C)C)c(O)c(Cl)cc12	90*	2	126*	48*	71*	68*	67*
CCOC(=O)C1=CCC(c2cccc3ccccc23)N(S(=O)(=O)c2ccc(C)cc2)C1 (centres undefined)	/	/	/	1	/	/	/
CC1CCCCC1NC(=O)c1cc2c(=O)n3ccccc3nc2n1C (centres undefined)	/	2	/	41*	14	6	4
Cc1cc(=O)oc2c3c4c(cc12)OCCN4CCC3	/	-15	4	70*	143*	67*	64*
CC1Nc2ccccc2C(=O)N1NS(C)(=O)=O (centres undefined)	7	-1	3	61*	-1	26*	22*
C[C@H](NC(=O)C1CCN(S(=O)(=O)c2ccccc2)CC1)C(=O)NCc1cccnc1	/	/	/	0	/	/	/
N#Cc1nc(-c2cccs2)oc1NCCCN1CCOCC1	1	-1	1	42*	-4	78*	78*
Cn1c2ccccc2c(=O)c2cc(NCCCN3CCOCC3)ccc21	/	/	/	75*	/	70*	76*
CCN(CC)CCn1cnc2c([nH]c3cccc(OC)c32)c1=O	2	-1	2	67*	-2	28*	31*
O=Cc1ccc(/C=C2\c3ccccc3C(=O)N2c2ccccc2)o1	/	/	/	34*	/	62*	59*
COC(=O)c1ccc(COC(=O)C(NC(=O)Cc2ccccc2)C(C)C)cc1 (centres undefined)	/	/	/	0	/	/	/
COCCN1CCn2c(nc3cc(NC(=O)NC4CCCCC4)ccc32)C1	-3	/	1	16*	/	-22	-14
CCc1ccccc1NC(=O)c1sc2nc(C)cc(C)c2c1N	/	-1	/	2	-5	/	/
COC(=O)c1ccncc1N	64	0	-1	-1	3	/	/
CN(C)CCCNC(=O)C[C@H]1C[C@H](C(=O)N2CCCCC2)[C@@]2(C)c3[nH]c4cc(-c5ccco5)ccc4c3CCN2C1=O	/	/	/	97*	/	86*	109*
Cc1onc(-c2ccccc2)c1C(=O)OCC(=O)c1ccc(F)cc1	/	/	/	0	/	/	/
O=c1oc2cc(O)ccc2c2oc3cc(O)ccc3c12	56*	0	23	72*	?	62*	72*
SMILES	Runt-SMMHC FRET	MEX-5 binding	Runt-CBFb FRET	proKLK7 act	RanGTP-Imp inh	KLK7 act conf	EDANS-DABCYL int	others
CC(C)NC(=O)c1cc(C2CCCCN2S(=O)(=O)c2ccc(F)cc2F)on1 (centres undefined)	/	/	/	1	/	/	/
Cc1ccc(C(=O)NNC(=O)c2cccc(S(=O)(=O)N3CCOCC3)c2)cc1	/	/	/	-1	/	/	/
O=C(COc1ccc(-c2nnco2)cc1)N1CCOCC1	/	/	/	-1	/	/	/
COc1cc(NC(=O)c2ccco2)c(OC)cc1NC(=O)CCC(=O)Nc1cc(C)ccc1C	0	/	2	31*	/	14*	-7	EDANS interf=i
O=C(C[n+]1ccccc1)N/N=C/c1cc(Br)cc(Br)c1O	/	-3	/	/	-3	/	/
CCOCCCNC(=S)Nc1ccc2nc(N3CCCC3)cc(C)c2c1	-10	-2	5	17*	1	8	12*
CSCCC(NC(=O)c1ccccc1Cl)C(=O)NCC(c1cccs1)N(C)C (centres undefined)	/	/	/	1	/	/	/
Cc1nc2ccccn2c1C(=O)NCc1cccnc1	-2	-1	0	0	0	/	/
Cc1cc(NCCO)c2cc(O)ccc2n1	9	0	7	81*	1	64*	69*
Cc1c(Cl)c(=O)oc2cc(OCC(=O)N3CCCC(C)C3)ccc12 (centres undefined)	/	/	/	45*	/	70*	69*
Cc1cc(C)c(S(=O)(=O)N2CCN(C3CC(=O)N(c4ccccc4Cl)C3=O)CC2)c(C)c1 (centres undefined)	/	/	/	0	/	/	/
CCc1cc2c(COC(=O)CCNS(=O)(=O)c3cccc(C(F)(F)F)c3)cc(=O)oc2cc1O	/	/	/	48*	/	56*	57*
CCCc1cc(=O)oc2c3c(cc(OCC(=O)NCC4CCC(C(=O)O)CC4)c12)OC(C)(C)CC3 (centres undefined)	/	1	/	-2	2	/	/
CCC(C)NC(=O)c1cc2c(=O)n3cccc(C)c3nc2s1 (centres undefined)	/	0	/	20*	2	18*	-3	EDANS interf=>70
